APJ antagonist = antagonists of human apelin receptor APJ, primary screen, CHO-K1 cells, beta-arrestin complementation, luminescence | AID 2521, 2010 | hit rate 0.32% among 330,000 | P35414 | inhibition, % at 20 µM;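 active = inhibition above about 40% at 20 µM, limit read from the data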;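 also: cells challenged with 10 nM apelin-13 agonist together with compound; plate controls were apelin-13 plus DMSO wells for no effect and DMSO wells lacking apelin-13 for full effect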
A3A deaminase = APOBEC3A ssDNA deaminase inhibitors, primary screen, selectivity assay for APOBEC3G inhibitor project, biochemical, FAM/TAMRA oligo cleavage fluorescence; DNA dC->dU-editing enzyme APOBEC-3A (Homo sapiens), P31941; recombinant A3A, FAM/TAMRA ssDNA deamination fluorescence; inhibition, % at 20 µM; hit rate 0.41% among 330,000; AID 493011, 2011;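 active = at least 40% inhibition at 20 µM here, with at most 30% in a related deaminase screen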;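 also: plate controls were A3A with DMSO for no effect and wells lacking A3A enzyme for full effect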
Target sequence (P31941 whole entry, looked up): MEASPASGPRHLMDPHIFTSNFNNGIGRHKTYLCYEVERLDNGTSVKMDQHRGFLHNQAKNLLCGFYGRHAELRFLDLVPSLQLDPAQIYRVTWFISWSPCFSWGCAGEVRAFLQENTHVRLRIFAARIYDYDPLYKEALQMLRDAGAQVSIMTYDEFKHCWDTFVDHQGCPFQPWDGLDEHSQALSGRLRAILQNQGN
APJ agonist = agonists of human apelin receptor APJ, primary screen, CHO-K1 cells, PathHunter beta-arrestin, luminescence | P35414 | 0% DMSO wells, 100% apelin | activation, % at 20 µM | hit rate 0.11% among 330,000 | AID 2520, 2010;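 active = activation more than six SD over the plate average, tested at 20 µM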;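 also: 0% = DMSO alone and 100% = apelin-13 at 10 nM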
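Assay system: CHO-K1 APJ beta-arrestin complementation cell line / Compound: single test compound dose, 20 µM final, 1% DMSO / Times: overnight seeding, 90 min compound at 25 °C, 1 h detection / Technique: beta-gal luminescence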
CXCR6 inh = CXCR6 receptor inhibitors, primary screen, cell-based, beta-arrestin, luminescence, CHO-K1 PathHunter, 1536-well; C-X-C chemokine receptor type 6 (Homo sapiens), O00574; inhibition, % at 20 µM; hit rate 0.36% among 360,000; in the data active = inhibition above about 34%, passing the limit was not always enough;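 also: antagonist mode with CXCL16 agonist at 10 nM final; 0% = 10 nM CXCL16 with DMSO and 100% = unstimulated wells without agonist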
CCR6 antag = CCR6 receptor antagonists, primary screen, cell-based, CHO-K1, luminescence, beta-arrestin, uHTS; C-C chemokine receptor type 6 (Homo sapiens), P51684; CHO-K1 CCR6 PathHunter beta-arrestin, CCL20-stimulated; inhibition, % at 20 µM; hit rate 0.49% among 340,000; AID 493098, 2011;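 active = compounds whose inhibition of the agonist-driven luminescence signal at 20 µM reaches about 50%, limit read from the data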;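 also: cells stimulated with CCL20 at 14 nM final; plate controls were DMSO with CCL20 for no effect and DMSO without agonist for full effect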
APOBEC3G inh = APOBEC3G DNA deaminase inhibitors, primary screen, biochemical, fluorescence, single-stranded DNA substrate, uHTS. DNA dC->dU-editing enzyme APOBEC-3G (Homo sapiens), Q9HC16. recombinant A3G, ssDNA deamination FAM/TAMRA fluorescence. inhibition, % at 20 µM. hit rate 0.28% among 330,000. AID 493012, 2011;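 active = inhibition of at least 40% at 20 µM, with no more than 30% in the related APOBEC3A deaminase screen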;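 also: plate controls were DMSO wells with A3G for no effect and wells lacking A3G enzyme for full effect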
Target sequence (Q9HC16 whole entry, looked up): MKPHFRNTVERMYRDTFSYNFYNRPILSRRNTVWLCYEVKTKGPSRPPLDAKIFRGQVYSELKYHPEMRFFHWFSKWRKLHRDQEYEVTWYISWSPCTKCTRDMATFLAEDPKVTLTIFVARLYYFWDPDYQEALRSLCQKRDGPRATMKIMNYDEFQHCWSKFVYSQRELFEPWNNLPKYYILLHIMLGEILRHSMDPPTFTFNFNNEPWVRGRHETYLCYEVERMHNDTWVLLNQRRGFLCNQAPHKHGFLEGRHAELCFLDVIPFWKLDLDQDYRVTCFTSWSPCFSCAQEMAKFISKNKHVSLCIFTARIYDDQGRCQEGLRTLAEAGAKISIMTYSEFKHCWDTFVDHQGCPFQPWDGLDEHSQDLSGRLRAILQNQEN
* hit, by the source's call; x = not tested or not shown. An excerpt weighted towards active compounds, which were near 1.4% of everything screened.

SMILES	APJ antagonist	A3A deaminase	APJ agonist	CXCR6 inh	CCR6 antag	APOBEC3G inh
CSc1cccc(NC(=O)CCNS(=O)(=O)c2ccc3[nH]c(=O)oc3c2)c1	5	1	0	3	4	6
CCCCCCCCN1C(=O)[C@H](CC(=O)NCc2cccc(C(F)(F)F)c2)C[C@@]2(C(=O)OC)CCCCC=C12	x	x	x	10	x	x
O=c1oc2ccccc2c(Cl)c1CN1CCCCC1	87*	-1	-8	96*	92*	-6
C=C(CN(C)C)C(=O)c1ccc2c(c1)OCO2	x	x	x	91*	109*	x
CC(C)(C)c1ccc(S(=O)(=O)/N=C2\C=C(NS(=O)(=O)c3ccccc3)C(=O)c3ccccc32)cc1	0	-1	-4	28	50*	-1
Nc1c(Cl)ncnc1N/N=C/c1ccc2ccccc2n1	x	x	x	53*	84*	x
COc1ccccc1NC(=S)NNC(=O)c1ccccc1Br	6	0	-7	22	22	6
Cc1nn(-c2ccccn2)c2c1C(c1ccccc1Cl)C1=C(N2)c2ccccc2C1=O (stereo unspecified)	19	-3	-2	26	79*	-2
O=C(NC(=S)N1CCN(c2ccc(Cl)cc2[N+](=O)[O-])CC1)c1cccs1	x	x	x	43*	x	x
c1ccc(-c2nccc(-c3ccco3)n2)nc1	3	1	-1	1	1	-11
COc1ccc(CCNS(=O)(=O)c2ccc(-n3cnnn3)cc2)cc1OC	21	-4	0	-23	8	-9
COc1ccc(CCN2C(=O)c3ccccc3C2c2nnnn2-c2c(C)cccc2C)cc1OC (stereo unspecified)	x	x	x	4	x	x
O=C1CC(Sc2ncccn2)C(=O)N1c1ccccc1 (stereo unspecified)	-4	-4	-3	-3	12	-6
Cc1cc(C)c2c(=O)n(CC(=O)NCCCN3CCN(c4ccccc4F)CC3)sc2n1	-12	-4	4	x	100*	53*
CCOC(=O)c1c[nH]c(=S)n(-c2ccccc2)c1=O	22	-8	3	13	-2	-10
CCCc1nn(C)c(C(=O)Nc2ccc3ccccc3c2)c1Cl	-3	-6	-3	5	18	-9
O=C(COC(=O)CNC(=O)c1ccc(Cl)c([N+](=O)[O-])c1)NCC1CCCO1 (stereo unspecified)	18	0	-5	2	5	-7
Cc1cc(/C=C(\C#N)C(=O)N2CCOCC2)c(C)n1C1CCCC1	5	35	-3	0	6	7
Cc1nc(NCCc2ccccc2)sc1C(=O)N(C)C	-1	-1	-1	5	6	0
O=C(Nc1nc(-c2ccccc2)cs1)C1CCCN(S(=O)(=O)c2ccccc2)C1 (stereo unspecified)	6	-7	7	-8	66*	-5
CN(C)/C=C/C(=O)/C=C/c1ccc(Cl)cc1	-3	-3	-2	6	11	-9
NS(=O)(=O)c1ccc(NC2=CC(c3ccc([N+](=O)[O-])cc3)N(c3ccc(S(N)(=O)=O)cc3)C2=O)cc1 (stereo unspecified)	32	-5	-1	60*	50*	0
Cc1ccc(NC(=O)c2cc(N3C(=O)CCC3=O)ccc2N2CCOCC2)cc1	-4	-3	-1	3	13	-7
CCOc1ccc2c(c1)C(=NNC(=O)c1ccncc1)c1cc(OCC)ccc1-2	57*	-2	-12	34	40	-6
Cc1ccc(-c2nn3c(-c4ccco4)nnc3c3ccccc23)cc1S(=O)(=O)NCC1CCCO1 (stereo unspecified)	11	3	-10	0	51*	-4
SMILES	APJ antagonist	A3A deaminase	APJ agonist	CXCR6 inh	CCR6 antag	APOBEC3G inh
Cc1ccc(C(=O)CNc2ccc(Cl)cc2)cc1	102*	0	-6	53*	71*	-9
Cc1ccccc1-n1c(=O)n(Cc2ccccc2)c(=O)c2[nH]cnc21	15	-3	-4	28	29	-7
CCCCCN(C(=O)CCC(=O)OC(C)C(=O)c1ccc(Cl)cc1)c1c(N)n(CCCC)c(=O)[nH]c1=O (stereo unspecified)	19	1	5	-6	5	-4
O=C(ONc1ccc(N=NC(=O)c2ccccc2O)cc1)c1ccccc1	34	2	-7	34	56*	-2
Nc1nn(S(=O)(=O)c2ccccc2)cc1-c1ccc([N+](=O)[O-])cc1	-63	3	9.9*	-11	12	-4
Cc1ccc2cccc(N=Cc3c(C)[nH]n(-c4ccccc4)c3=O)c2n1	x	x	x	69*	89*	x
O=[N+]([O-])c1ccc(O)c(/C=N\N=C2c3ccccc3-c3ccccc32)c1	26	0	-1	23	56*	-2
O=C(NC(=S)N1CCN(c2ccc(Cl)cc2[N+](=O)[O-])CC1)c1ccco1	14	-4	-6	21	17	-5
COc1cc(C(=O)NCc2ccco2)cc(OC)c1OC	-17	1	-3	-2	13	4
O=C(COC(=O)C1CC(O)CN1S(=O)(=O)c1ccc(Cl)cc1)c1ccccc1 (stereo unspecified)	-7	-3	-3	0	1	-6
O=C1C(Nc2ccccc2)=C/C(=N/S(=O)(=O)c2cccs2)c2ccccc21	x	x	x	42*	64*	x
COc1cc(/C=C2/C(=O)ON=C2C)cc(Cl)c1O	29	-4	-5	34	59*	-1
COc1ccc(-c2ccccc2)cc1NC(=O)[C@@H]1O[C@H](CO)[C@@H](O)[C@H]1O	x	x	x	6	x	x
CCOc1ccc(NC(=S)NC(=O)c2cncc(Br)c2)cc1	22	0	-6	27	38	4
CCOc1ccc(OCCC(=O)OCC(=O)NCCc2ccc(S(N)(=O)=O)cc2)cc1	-28	0	0	2	11	-10
COc1ccc(/C=C2/C(=O)N(c3ccccc3)N=C2C)cc1	12	3	2	2	10	0
COc1cc(/C=C2/C(=O)c3cccc([N+](=O)[O-])c3C2=O)c(Br)cc1O	x	x	x	86*	97*	x
O=C(NC1CCCCC1)C1CCN(C(=O)c2ccc(Cl)cc2)CC1	-1	0	-4	-2	2	-5
Clc1nssc1=Nc1nncs1	26	-2	-1	18	15	71*
FC(F)(F)C1=Nc2cccc3cccc(c23)N1	-41	98	12	62*	80*	84
Cn1c(=O)c2ccccc2n2c(CCl)nnc12	21	-4	-3	7	10	-11
C[C@@H]1CC=C[C@H]2[C@H]1C(=O)N(Cc1ccccc1)[C@H]2c1ccc(/C=C/c2ccccc2)cc1F	2	1	-3	7	8	-3
O=C(O)c1cc(-c2ccc(/C=N/Nc3ccc([N+](=O)[O-])cn3)o2)ccc1Cl	x	x	x	24	51*	x

Screening results deposited in PubChem by Sanford-Burnham Center for Chemical Genomics.
